Measured values published in ChEMBL document CHEMBL1126871, “Non-steroidal glucocorticoid-like substances: receptor binding and in vivo activity” (J Med Chem, 1993).
Calls of active or inactive are those of the source. The rule behind the calls is not given here.

Experiments:
Type in all cases: functional, organism-based
[1] = molecular target: T1, Glucocorticoid receptor (Rattus norvegicus) (UniProt P06536); test: In vivo antiinflammatory activity in the rat, alpha-tocopherol filled pouch peroral dose; IA = inactive
T1 sequence (whole entry): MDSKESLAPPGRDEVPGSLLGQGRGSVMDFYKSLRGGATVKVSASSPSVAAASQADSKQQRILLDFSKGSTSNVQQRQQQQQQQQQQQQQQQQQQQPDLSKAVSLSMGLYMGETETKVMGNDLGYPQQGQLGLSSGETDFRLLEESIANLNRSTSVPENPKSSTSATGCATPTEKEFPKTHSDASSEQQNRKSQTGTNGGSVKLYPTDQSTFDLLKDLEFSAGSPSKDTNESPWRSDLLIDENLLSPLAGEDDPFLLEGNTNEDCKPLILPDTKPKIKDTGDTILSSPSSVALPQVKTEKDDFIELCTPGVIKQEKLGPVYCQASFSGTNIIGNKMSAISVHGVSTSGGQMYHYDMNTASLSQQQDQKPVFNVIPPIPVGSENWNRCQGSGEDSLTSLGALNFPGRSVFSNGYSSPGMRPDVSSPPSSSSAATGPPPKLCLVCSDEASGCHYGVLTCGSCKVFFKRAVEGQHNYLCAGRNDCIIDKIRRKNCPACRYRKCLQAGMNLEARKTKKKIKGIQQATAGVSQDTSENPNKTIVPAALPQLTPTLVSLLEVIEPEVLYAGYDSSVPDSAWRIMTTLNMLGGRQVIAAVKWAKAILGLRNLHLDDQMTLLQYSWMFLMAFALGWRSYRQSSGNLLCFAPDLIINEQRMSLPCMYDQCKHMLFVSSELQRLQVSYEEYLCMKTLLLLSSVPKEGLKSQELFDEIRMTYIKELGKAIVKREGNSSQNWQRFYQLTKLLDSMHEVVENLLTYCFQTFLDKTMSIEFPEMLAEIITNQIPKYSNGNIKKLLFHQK
Procedure, shortened: (§1)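 Rats receive an air-filled pouch injected with 0.5 mL DL-α-tocopherol. Oral doses are given daily for 7 days, starting on the day of pouch formation, as suspensions in 1% gum tragacanth. ED50 is in mg/kg po.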

[2] = molecular target: T1, Glucocorticoid receptor (Rattus norvegicus); test: (§2) In vivo glucocorticoid profile, depression of adrenal weight in rat at 100 mg/kg peroral dose; set-up: dose 100 mg/kg
Procedure, shortened: (§3)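 Two-week oral glucocorticoid profile in rats. Thymus weight, adrenal weight and body weight gain are each expressed as % change from control.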

[3] = molecular target: T1, Glucocorticoid receptor (Rattus norvegicus); test: In vivo glucocorticoid profile, depression of thymus weight in rat at 100 mg/kg peroral dose; set-up: dose 100 mg/kg; procedure, shortened: as §3
[4] = molecular target: T1, Glucocorticoid receptor (Rattus norvegicus); test: In vivo glucocorticoid profile, depression of body weight gain without altered food consumption in rat at 100 mg/kg peroral dose; set-up: dose 100 mg/kg; procedure, shortened: as §3
[5] = molecular target: T1, Glucocorticoid receptor (Rattus norvegicus); test: In vivo glucocorticoid profile, depression of adrenal weight in rat at 5 mg/kg peroral dose; set-up: dose 5 mg/kg; procedure, shortened: as §3
[6] = molecular target: T1, Glucocorticoid receptor (Rattus norvegicus); test: In vivo glucocorticoid profile, depression of adrenal weight in rat at 25 mg/kg peroral dose; set-up: dose 25 mg/kg
Procedure, shortened: (§4)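 Two-week oral dosing test in rats. At the end, thymus weight, adrenal weight and body weight gain are recorded and expressed as % change from control.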

[7] = molecular target: T1, Glucocorticoid receptor (Rattus norvegicus); test: In vivo glucocorticoid profile, depression of thymus weight in rat at 25 mg/kg peroral dose; set-up: dose 25 mg/kg; procedure, shortened: as §4
[8] = molecular target: T1, Glucocorticoid receptor (Rattus norvegicus); test: (§5) In vivo glucocorticoid profile, depression of body weight gain without altered food consumption in rat at 25 mg/kg peroral dose; set-up: dose 25 mg/kg; procedure, shortened: as §3
[9] = molecular target: T1, Glucocorticoid receptor (Rattus norvegicus); test: (§6) In vivo glucocorticoid profile, depression of body weight gain without altered food consumption in rat at 5 mg/kg peroral dose; set-up: dose 5 mg/kg; procedure, shortened: as §3
[10] = molecular target: T1, Glucocorticoid receptor (Rattus norvegicus); test: In vivo glucocorticoid profile, depression of thymus weight in rat at 5 mg/kg peroral dose; set-up: dose 5 mg/kg; procedure, shortened: as §3
[11] = molecular target: T1, Glucocorticoid receptor (Rattus norvegicus); test: as §2; set-up: dose 100 mg/kg; procedure, shortened: as §4; remark: listed apart in the source
[12] = molecular target: T1, Glucocorticoid receptor (Rattus norvegicus); test: In vivo glucocorticoid profile, depression of adrenal weight in rat at 50 mg/kg peroral dose; set-up: dose 50 mg/kg; procedure, shortened: as §3
[13] = molecular target: T1, Glucocorticoid receptor (Rattus norvegicus); test: In vivo antiinflammatory activity in the rat, alpha-tocopherol filled pouch 50 mg/kg peroral dose; IA = inactive; set-up: dose 50 mg/kg
[14] = molecular target: T1, Glucocorticoid receptor (Rattus norvegicus); test: In vivo glucocorticoid profile, depression of body weight gain without altered food consumption in rat at 50 mg/kg peroral dose; set-up: dose 50 mg/kg; procedure, shortened: as §3
[15] = molecular target: T1, Glucocorticoid receptor (Rattus norvegicus); test: In vivo glucocorticoid profile, depression of thymus weight in rat at 50 mg/kg peroral dose; set-up: dose 50 mg/kg; procedure, shortened: as §3
[16] = molecular target: T1, Glucocorticoid receptor (Rattus norvegicus); test: In vivo glucocorticoid profile, depression of adrenal weight in rat at 1 mg/kg peroral dose; set-up: dose 1 mg/kg; procedure, shortened: as §3
[17] = molecular target: T1, Glucocorticoid receptor (Rattus norvegicus); test: In vivo glucocorticoid profile, depression of thymus weight in rat at 1 mg/kg peroral dose; set-up: dose 1 mg/kg; procedure, shortened: as §3
[18] = molecular target: T1, Glucocorticoid receptor (Rattus norvegicus); test: (§7) In vivo glucocorticoid profile, depression of body weight gain without altered food consumption in rat at 1 mg/kg peroral dose; set-up: dose 1 mg/kg; procedure, shortened: as §3
[19] = molecular target: T1, Glucocorticoid receptor (Rattus norvegicus); test: In vivo anti-inflammatory activity in the rat, alpha-tocopherol filled pouch peroral dose; procedure, shortened: as §1
[20] = molecular target: T1, Glucocorticoid receptor (Rattus norvegicus); test: as §5; set-up: dose 25 mg/kg; procedure, shortened: as §4; remark: listed apart in the source
[21] = molecular target: T1, Glucocorticoid receptor (Rattus norvegicus); test: as §6; set-up: dose 5 mg/kg; procedure, shortened: as §4; remark: listed apart in the source
[22] = molecular target: T1, Glucocorticoid receptor (Rattus norvegicus); test: as §7; set-up: dose 1 mg/kg; procedure, shortened: as §4; remark: listed apart in the source
[23] = molecular target: T1, Glucocorticoid receptor (Rattus norvegicus); test: In vivo antiinflammatory activity in the rat, alpha-tocopherol filled pouch 25 mg/kg peroral dose; IA = inactive; set-up: dose 25 mg/kg; procedure, shortened: as §1
[24] = molecular target: T1, Glucocorticoid receptor (Rattus norvegicus); test: In vivo antiinflammatory activity in the rat, alpha-tocopherol filled pouch 100 mg/kg peroral dose; IA = inactive; set-up: dose 100 mg/kg; procedure, shortened: as §1

Change [3] [%] | Weight gain [4] | Change [5] [%] | Weight gain [9] | Change [10] [%] | Change [16] [%] | Change [17] [%] | ED50 [19] [mg/kg] | SMILES | also measured
-64 | -88 | – | – | – | – | – | – | C[C@]12Cc3cnn(-c4ccc(F)cc4)c3C=C1CC[C@H]1C2=CCCC1c1ccccn1 (stereo partly specified) | ED50 [1]: inactive; Change [2]: -48%
– | – | -38 | -62 | -51 | – | – | – | C[C@]12Cc3cnn(-c4ccccc4)c3C=C1CC[C@@H]1OC3(CC=C12)C(=O)c1ccccc1C3=O | ED50 [1]: inactive; Change [6]: -50%; Change [7]: -62%; Weight gain [8]: -86
– | – | -42 | -79 | -70 | 0 | -40 | 2 | C[C@H]1C[C@@H]2[C@H]([C@@H](O)C[C@@]3(C)[C@H]2CC[C@]3(O)C(=O)CO)[C@@]2(C)C=CC(=O)C=C12 | Weight gain [18]: -45
– | – | 0 | 0 | 0 | – | – | – | C#CCN1C(=O)N(CC#C)C(=O)C2(CC=C3[C@H](CCC4=Cc5c(cnn5-c5ccc(F)cc5)C[C@@]43C)O2)C1=O | –
– | – | -64 | -224 | -79 | -56 | -61 | 10 | C[C@]12Cc3cnn(-c4ccc(F)cc4)c3C=C1CC[C@@H]1OC3(CC=C12)C(=O)c1ccccc1C3=O | Weight gain [18]: -129
– | – | – | – | – | – | – | – | CC(C)N1C(=O)N(C(C)C)C(=O)C2(CC=C3[C@H](CCC4=Cc5c(cnn5-c5ccc(F)cc5)C[C@@]43C)O2)C1=O | Change [12]: 0%; ED50 [23]: inactive; Weight gain [14]: 0; Change [15]: 0%
-80 | -186 | 0 | 0 | 0 | – | – | – | CCOC(=O)C1(C(=O)OCC)CCC=C2[C@@H]1CCC1=Cc3c(cnn3-c3ccc(F)cc3)C[C@@]12C | ED50 [24]: inactive; Change [2]: -47%

SMILES | Change [3] [%] | Weight gain [4] | Change [5] [%] | Weight gain [9] | Change [10] [%] | Change [16] [%] | Change [17] [%] | ED50 [19] [mg/kg] | also measured
C[C@]12Cc3cnn(-c4ccccc4)c3C=C1CC[C@@H]1OC3(CC=C12)C(=O)NC(=O)NC3=O | 0 | 0 | – | – | – | – | – | – | Change [11]: 0%; Change [12]: 0%; ED50 [13]: inactive; Weight gain [14]: 0; Change [15]: -34%
C[C@]12Cc3cnn(-c4ccc(F)cc4)c3C=C1CC[C@@H]1OC3(CC=C12)C(=O)NC(=O)NC3=O | – | – | -30 | – | -72 | 0 | 0 | 4 | Change [6]: -53%; Change [7]: -84%; Weight gain [20]: -180; Weight gain [21]: -140; Weight gain [22]: -65
